# Experimental data as given in ChEMBL document CHEMBL3286094, “Synthesis and biological evaluation of novel bisbenzimidazoles as Escherichia coli topoisomerase IA inhibitors and potential antibacterial agents” (J Med Chem, 2014).
# Key:
# [1] = Inhibition of Escherichia coli DNA topoisomerase-1A using supercoiled pHOT1 plasmid DNA as substrate assessed as inhibition of DNA relaxation after 30 mins by agarose gel electrophoresis
# In short: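 Supercoiled plasmid DNA incubated with E. coli Topo IA in the presence of compound at […]. Relaxation products were resolved by electrophoresis on 1% agarose gel.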
# [2] = system: Escherichia coli; assay: Antibacterial activity against Escherichia coli DH5[alpha] assessed as growth inhibition after 18 to 24 hrs by broth microdilution method; format: functional
# [3] = system: Escherichia coli; assay: Antibacterial activity against Escherichia coli ATCC 25922 assessed as growth inhibition after 18 to 24 hrs by broth microdilution method; format: functional
# [4] = system: Escherichia coli; assay: Bactericidal activity against Escherichia coli DH5[alpha] by agar plating method; format: functional
# [5] = system: Escherichia coli; assay: Bactericidal activity against Escherichia coli ATCC 25922 by agar plating method; format: functional
Structure (SMILES),IC50 [1] [µM],MIC50 [2] [µg/mL],MIC50 [3] [µg/mL],MIC90 [3] [µg/mL],MBC [4] [µg/mL],MBC [5] [µg/mL],MIC90 [2] [µg/mL]
CN(C)CCN1CCN(c2ccc3nc(-c4ccc5nc(-c6ccc(O)cc6)[nH]c5c4)[nH]c3c2)CC1,8,64,> 128,–,–,–,–
Oc1ccc(-c2nc3ccc(-c4nc5ccc(N6CCN(c7ccncc7)CC6)cc5[nH]4)cc3[nH]2)cc1,> 50,> 128,> 128,–,–,–,–
COc1ccc(-c2nc3ccc(-c4nc5ccc(N6CCN(c7ccc(N)cc7)CC6)cc5[nH]4)cc3[nH]2)cc1OC,20.3,> 128,> 128,–,–,–,–
CCN1CCN(c2ccc3nc(-c4ccc5nc(-c6ccc(OC)c(OC)c6)[nH]c5c4)[nH]c3c2)CC1,12.3,–,16,14.8,16,32,–
CCOc1ccc(-c2nc3ccc(-c4nc5ccc(N6CCN(CCNC(=O)C(F)(F)F)CC6)cc5[nH]4)cc3[nH]2)cc1,50.8,16,10.4,20.8,32,32,22.5
Oc1ccc(-c2nc3ccc(-c4nc5ccc(N6CCN(c7ccc(F)cc7)CC6)cc5[nH]4)cc3[nH]2)cc1,20.3,> 128,> 128,–,–,–,–
Nc1ccc(N2CCN(c3ccc4nc(-c5ccc6nc(-c7ccc(O)cc7)[nH]c6c5)[nH]c4c3)CC2)cc1,4.7,128,> 128,–,–,–,–
COc1ccc(-c2nc3ccc(-c4nc5ccc(N6CCN(CCN(C)C)CC6)cc5[nH]4)cc3[nH]2)cc1OC,3,128,128,–,–,–,–
CCOc1ccc(-c2nc3ccc(-c4nc5ccc(N6CCN(c7ccncc7)CC6)cc5[nH]4)cc3[nH]2)cc1,> 50,> 128,> 128,–,–,–,–
COc1ccc(-c2nc3ccc(-c4nc5ccc(N6CCN(c7ccc(F)cc7)CC6)cc5[nH]4)cc3[nH]2)cc1OC,> 50,> 128,> 128,–,–,–,–
CCN1CCN(c2ccc3nc(-c4ccc5nc(-c6ccc(O)cc6)[nH]c5c4)[nH]c3c2)CC1,5.8,64,> 128,–,128,–,121
Oc1ccc(-c2nc3ccc(-c4nc5ccc(N6CCN(c7ncccn7)CC6)cc5[nH]4)cc3[nH]2)cc1,> 50,> 128,> 128,–,–,–,–
Oc1ccc(-c2nc3ccc(-c4nc5ccc(N6CCN(c7ccccc7)CC6)cc5[nH]4)cc3[nH]2)cc1,60.3,> 128,> 128,–,–,–,–
N#Cc1ccccc1N1CCN(c2ccc3nc(-c4ccc5nc(-c6ccc(O)cc6)[nH]c5c4)[nH]c3c2)CC1,20.4,> 128,> 128,–,–,–,–
O=C(NCCN1CCN(c2ccc3nc(-c4ccc5nc(-c6ccc(O)cc6)[nH]c5c4)[nH]c3c2)CC1)C(F)(F)F,45.8,> 128,> 128,–,–,–,–
COc1ccc(-c2nc3ccc(-c4nc5ccc(N6CCN(c7ccccc7)CC6)cc5[nH]4)cc3[nH]2)cc1OC,3.8,> 128,> 128,–,–,–,–
CCCN1CCN(c2ccc3nc(-c4ccc5nc(-c6ccc(O)cc6)[nH]c5c4)[nH]c3c2)CC1,20.8,> 128,> 128,–,–,–,–
COc1ccc(-c2nc3ccc(-c4nc5ccc(N6CCN(c7ccccc7C#N)CC6)cc5[nH]4)cc3[nH]2)cc1OC,3.76,> 128,> 128,–,–,–,–
